Published values gathered from unrelated publications.
Lines come from different studies, so protocols differ.
Target: Ephrin type-B receptor 2 (EPHB2, Homo sapiens, UniProt P29323)
One construct used (P29323 1-1055): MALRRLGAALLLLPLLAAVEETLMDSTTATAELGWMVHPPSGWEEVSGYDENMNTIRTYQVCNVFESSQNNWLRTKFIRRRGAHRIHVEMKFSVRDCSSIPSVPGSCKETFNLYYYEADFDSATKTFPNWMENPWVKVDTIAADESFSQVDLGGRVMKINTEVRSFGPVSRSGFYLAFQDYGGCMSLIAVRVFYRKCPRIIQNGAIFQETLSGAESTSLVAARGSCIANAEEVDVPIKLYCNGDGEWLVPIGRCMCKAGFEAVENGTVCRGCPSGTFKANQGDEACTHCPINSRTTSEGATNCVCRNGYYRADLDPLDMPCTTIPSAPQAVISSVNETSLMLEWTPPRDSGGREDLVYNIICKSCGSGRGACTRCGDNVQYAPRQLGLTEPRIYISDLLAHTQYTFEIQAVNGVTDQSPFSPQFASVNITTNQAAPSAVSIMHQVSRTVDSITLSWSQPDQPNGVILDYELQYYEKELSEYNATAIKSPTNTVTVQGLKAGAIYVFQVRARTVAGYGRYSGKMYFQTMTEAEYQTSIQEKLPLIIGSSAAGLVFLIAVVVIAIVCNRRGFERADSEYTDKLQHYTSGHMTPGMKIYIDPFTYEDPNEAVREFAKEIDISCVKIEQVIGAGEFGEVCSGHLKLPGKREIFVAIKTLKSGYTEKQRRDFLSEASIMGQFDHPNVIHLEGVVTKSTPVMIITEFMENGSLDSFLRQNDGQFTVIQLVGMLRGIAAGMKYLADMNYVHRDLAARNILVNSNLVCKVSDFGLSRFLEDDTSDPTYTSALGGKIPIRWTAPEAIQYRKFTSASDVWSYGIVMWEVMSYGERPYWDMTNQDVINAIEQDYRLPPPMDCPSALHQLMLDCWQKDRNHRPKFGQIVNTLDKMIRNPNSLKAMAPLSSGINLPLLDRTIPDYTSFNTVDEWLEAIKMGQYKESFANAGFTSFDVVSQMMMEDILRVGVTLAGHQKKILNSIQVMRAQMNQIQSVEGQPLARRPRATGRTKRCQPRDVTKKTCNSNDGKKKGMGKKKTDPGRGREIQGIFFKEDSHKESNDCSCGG

Structure (SMILES) | test | setting | remaining binding [%]
COCCOc1nc(-c2ccc(Cl)nc2)nc2c1CN(C(=O)c1ncn3ccccc13)CC2 | cell-free assay, competition with immobilised ligand | 0.1 µM | 79
CN(c1nccc(-c2cnn3ncccc23)n1)C1CC1 | binding | 1 µM | 100
Cn1cc(Cl)c2c(Oc3c(F)cc(Nc4cc(Cl)nc(N)n4)cc3F)ccnc21 | cell-free assay, competition with immobilised ligand | 0.1 µM | 100
Nc1ncc2c(n1)-c1c([nH]c3ccc(C#CC4CC4)cc13)CCCC2 | binding, competition with immobilised ligand | 1 µM | 90
O=C(NC[C@@H]1[C@H]2CN(C(=O)OCc3cc(C(F)(F)F)cc(C(F)(F)F)c3)C[C@@H]12)c1ccc2[nH]nnc2c1 | cell-free assay, competition with immobilised ligand | 1 µM | 100
COc1cnc(Nc2cccc(S(N)(=O)=O)c2)nc1N1CCN(c2ccccc2)CC1 | binding, competition with immobilised ligand | 1 µM | 100
O=C(NCCCN1CCOCC1)c1ccc(Nc2nccc(-c3cc4ccccc4s3)n2)cc1 | binding, competition with immobilised ligand | 1 µM | 98
Cc1nccc(COC(=O)N2C[C@@H]3[C@@H](CNC(=O)c4ccc5[nH]nnc5c4)[C@@H]3C2)n1 | cell-free assay, competition with immobilised ligand | 1 µM | 100
C[C@H]1CCN(c2nccc(-c3cnn4ncccc34)n2)C1 | binding | 1 µM | 0
C[C@@H]1CN(c2cc(-c3n[nH]c4ccc(OC5(C)CC5)cc34)ncn2)C[C@H](C)O1 | cell-free assay, competition with immobilised ligand | 0.1 µM | 90
CN(CCCC(F)(F)F)c1nccc(-c2cnn3ncccc23)n1 | binding | 1 µM | 84
O=C(NCC1CCOCC1)c1n[nH]cc1NC(=O)c1c(F)cccc1F | binding, competition with immobilised ligand | 1 µM | 98
N[C@H]1CCN(c2nccc(-c3cnn4ncccc34)n2)C1 | binding | 1 µM | 100
COc1ccc2c(c1)O[C@@H](c1ccc(OC)c(OC)c1)C[C@H]2NC(=O)C1(c2ccc3c(c2)OC(F)(F)O3)CC1 | cell-free assay, competition with immobilised ligand | 1 µM | 100
O=C(c1ccc(Nc2nccc(-c3cc4ccccc4s3)n2)cc1)N1CCC(N2CCCC2)CC1 | binding, competition with immobilised ligand | 1 µM | 100
CN(C)c1ncc(F)c(-c2cnn3ncccc23)n1 | binding | 1 µM | 100
Cc1cnc(Nc2ccc(C(=O)N3CCC(N4CCCC4)CC3)cc2)nc1-c1cc2ccccc2s1 | binding, competition with immobilised ligand | 1 µM | 65
c1cnn2ncc(-c3ccnc(N4CCC45COC5)n3)c2c1 | binding | 1 µM | 100
COc1ncc2cc3ccccc3nc2c1C#N | cell-free assay, competition with immobilised ligand | 5 µM | 99
